The test system of one assay is DhelOBP21-T119N mutant. Kind of assay: Competitive fluorescence binding assay with 1-NPN as probe, mutant T119N. Also noted: species or system Dastarcus helophoroides. The following applies: for Binding ability of mutant T119N compared with DhelOBP-WT: pH 7.4; for Binding affinity of mutant T119N compared with DhelOBP-WT: pH 5.0. An outline of the steps: (§1)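 Competitive displacement at pH 7.4 or pH 5.0: 2 μM recombinant protein with a standard concentration of 1-NPN, titrated with aliquots of odorant volatiles (stocks in methanol). Fluorescence is read as for the 1-NPN titration. IC50 is the competitor concentration that halves the initial fluorescence. Ki = IC50/(1+[1-NPN]/K1-NPN), using the Scatchard Kd. Three independent measurements; reported as 1/Ki*1000.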

In a further assay the test system is DhelOBP21-I84N mutant. Kind of assay: Competitive fluorescence binding assay with 1-NPN as probe, mutant I84N. Also noted: species or system Dastarcus helophoroides. The method in brief: as §1

For the molecule `C=CC(=C)CCC=C(C)C` [Myrcene, myrcene], the “Binding ability of mutant T119N compared with DhelOBP-WT” value in the assay with DhelOBP21-T119N mutant is given as “declined significantly”.
Regarding `Cc1cc(C(C)(C)C)c(O)c(C(C)(C)C)c1` [Butylated hydroxytoluene, butylated hydroxytoluene], the “Binding affinity of mutant I84N compared with DhelOBP-WT” value in the assay with DhelOBP21-I84N mutant (pH 5.0) was “relatively higher affinities”. In the assay with DhelOBP21-T119N mutant, the “Binding ability of mutant T119N compared with DhelOBP-WT” value is given as “greater binding ability”.
On to `CC12CCC(CC1=O)C2(C)C` (stereo not shown) [Camphor, camphor], for which the “Binding affinity of mutant I84N compared with DhelOBP-WT” value in the assay on DhelOBP21-I84N mutant (pH 5.0) is “did not show any apparent difference”. Besides, in the assay with DhelOBP21-T119N mutant, the “Binding affinity of mutant T119N compared with DhelOBP-WT” value is on record as “did not show any apparent difference”.
For `C=C1C2CCC(C2)C1(C)C` (stereo not shown) [Camphene, camphene], the “Binding affinity of mutant I84N compared with DhelOBP-WT” value in the assay with DhelOBP21-I84N mutant (pH 5.0) is listed as “did not show any apparent difference”. Moreover, in the assay with DhelOBP21-T119N mutant, the “Binding affinity of mutant T119N compared with DhelOBP-WT” value is “did not show any apparent difference” and the “Binding ability of mutant T119N compared with DhelOBP-WT” value was “declined significantly”.
As for `CC1=CCC(=C(C)C)CC1` [Terpinolene], the “Binding affinity of mutant I84N compared with DhelOBP-WT” value in the assay with DhelOBP21-I84N mutant (pH 7.4) was “better than with DhelOBP-WT”. The “Binding affinity of mutant T119N compared with DhelOBP-WT” value in the assay with DhelOBP21-T119N mutant is on record as “relatively higher affinity”.

The values are drawn from publication PMC4582152 (International Journal of Biological Sciences, 2015).
